Results on 1 compound are retold here after paper PMC12667952 (bioRxiv, 2025).

Residue numbers refer to the chain shown, from its start. “Also recorded” adds a separate entry of the source.

In data set [1] the target is T1, hGlyT2^WT (Homo sapiens, UniProt Q9Y345).
T1 sequence (Q9Y345 1-797): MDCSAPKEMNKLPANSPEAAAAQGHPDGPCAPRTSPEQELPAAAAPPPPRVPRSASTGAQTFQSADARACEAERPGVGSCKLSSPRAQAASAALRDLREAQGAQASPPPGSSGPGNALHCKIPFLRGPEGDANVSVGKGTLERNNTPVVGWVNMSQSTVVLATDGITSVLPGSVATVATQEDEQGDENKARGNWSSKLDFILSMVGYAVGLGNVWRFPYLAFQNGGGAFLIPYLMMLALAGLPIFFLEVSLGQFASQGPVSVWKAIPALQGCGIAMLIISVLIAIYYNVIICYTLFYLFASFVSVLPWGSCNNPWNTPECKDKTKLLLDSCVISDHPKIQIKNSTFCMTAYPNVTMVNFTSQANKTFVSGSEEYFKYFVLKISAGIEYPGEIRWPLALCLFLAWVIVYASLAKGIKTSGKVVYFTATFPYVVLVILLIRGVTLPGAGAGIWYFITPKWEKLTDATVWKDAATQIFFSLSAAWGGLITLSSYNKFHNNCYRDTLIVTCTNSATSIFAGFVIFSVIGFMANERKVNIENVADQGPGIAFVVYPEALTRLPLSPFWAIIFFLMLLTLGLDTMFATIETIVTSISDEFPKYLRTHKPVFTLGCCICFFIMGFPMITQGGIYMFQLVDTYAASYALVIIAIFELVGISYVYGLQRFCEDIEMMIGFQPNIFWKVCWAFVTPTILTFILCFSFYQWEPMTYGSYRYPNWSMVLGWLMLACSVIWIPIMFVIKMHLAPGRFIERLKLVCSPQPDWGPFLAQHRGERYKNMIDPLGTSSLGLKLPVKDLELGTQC
Description: Reversibility. As to conditions: washout, hGlyT2^WT. Type of data set: cell-based. A digest of the protocol:
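Xenopus oocytes injected with 20 ng hGlyT2 WT cRNA and held 3–6 days at 18 °C. Glycine currents recorded by two-electrode voltage clamp at −60 mV. Test compound applied at a single concentration (10 μM maximum), then washed out. Recovery of 30 µM glycine-evoked currents followed to 30 min, normalised to pre-inhibitor current. n ≥ 5 from at least two frogs.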

The target in data set [2] is T1, hGlyT2^WT. Type of data set: cell-based. As to conditions: glycine concentration-dependent currents with co-applied inhibitor.
The subject of data set [3] is C57BL/6J mice. Kind of data set: Conditioned place preference. Type of data set: in vivo, mouse. As to conditions: 50 and 150 mg/kg, i.p.
Data set [4] has as its target T1, hGlyT2^WT. Kind of data set: Sodium dependence of inhibition of glycine transport currents. Type of data set: cell-based. As to conditions: 300 μM glycine.
The test system of data set [5] is CCI mice. Kind of data set: Mechanical allodynia. Type of data set: in vivo, mouse. Particulars: for Peak reduction of response rate to von Frey stimulus: 3 hours. The procedure, abridged: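 CCI mice tested 14 days after surgery. […] A single 0.4 g von Frey filament (about 15% response in naïve mice) applied to the left hind plantar surface until it bent. Response rate recorded after dosing.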

The subject of data set [6] is histamine (H1). Kind of data set: Cerep panel off-target selectivity screen, H1. Type of data set: binding. Particulars: 1 × 10^-5 M.
The target of data set [7] is T2, hGlyT2^W215F (Homo sapiens, UniProt Q9Y345, W215F).
T2 sequence (Q9Y345 1-797 W215F): T1 sequence (Q9Y345 1-797) with W215F
Kind of data set: Reversibility. Type of data set: cell-based.

In data set [8] the test system is PSNL mice. Description: Mechanical allodynia. Type of data set: in vivo, mouse. Particulars: 50 mg/kg i.p., 90 mins.
Data set [9] can be described thus: Study 2: in-life plasma and CNS drug exposure study in male C57BL/6 mice. Particulars: 50 mg/kg i.p., 30 min. Type of data set: in vivo, mouse. The procedure, abridged:
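Contract in-life study in male C57BL/6 mice (22 ± 2 g), acclimated for 3 days. Plasma and brain sampled at 30 and 120 min post-injection. Unbound plasma and brain concentrations calculated.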

As a reminder, the IC50 is the concentration that gives 50% inhibition. Low values mean higher potency, high ones lower potency. For `CN(C)C1(CNC(=O)c2ccc3c(c2)CCN3C(=O)c2ccccc2)CCOCC1` [RPI-GLYT2–82, 1-benzoyl-N-((4-(dimethylamino)tetrahydro-2H-pyran-4-yl)methyl)indoline-5-carboxamide], the “Reversibility of inhibition (recovery of glycine-induced currents)” value in data set [1] is “recovered to pre-inhibition levels within five minutes”. Moreover, the Mechanism of inhibition entry in data set [2] is reported as “non-competitive inhibitor”. The “Preference for the paired chamber” value in [3] was “did not increase preference; also recorded: no significant preference”. The IC50 in data set [4] (IC50 at 20 mM Na+, 20 mM Na+, choline chloride substitute) amounted to 159 nM; in data set [4] (IC50 at 100 mM Na+, 100 mM Na+), 279 nM. Besides, the “Peak reduction of response rate to von Frey stimulus” value in data set [5] (CCI mice, 50 mg/kg i.p.) worked out at 30%; in [5] (CCI mice, 100 mg/kg i.p.), 42%; in data set [8] it was 22.5%. Further, the “Time of maximum efficacy, mechanical allodynia” value in [5] (CCI mice, 50 and 100 mg/kg i.p.) was “between 90 minutes and 3 hours post-administration”. In [5] (pregabalin 50 mg/kg), the “Efficacy at alleviating mechanical allodynia compared to pregabalin” value is “not as efficacious”. For the same compound, the “Activity at histamine H1” value in [6] is “inactive”. Also, the “Washout of inhibitor from hGlyT2^W215F” value in [7] is “almost immediate”. For the same compound, the “Cu,b, calculated unbound concentration in brain” value in data set [9] is 597.89 nM.
